Test results published in paper PMC3889329 (Diabetes Therapy, 2013).
“Also recorded” adds a separate entry of the source.

Key:
Assay type in all cases: in vivo, human
[1] = test system: patients with type 2 diabetes mellitus; test: Urine volume and micturition frequency
Method in brief: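 Urine volume and micturition frequency were recorded under controlled fluid intake, with oral once-daily dosing of test compound or placebo taken with 240 mL water. Dosing was a single dose on day 1, then days 3–9. Placebo was given within each dose group at a 3:1 active:placebo randomization.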

[2] = test system: patients with type 2 diabetes mellitus; test: Urinary glucose excretion; settings: day 1
Method in brief: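 All urine was collected over 24 h on days −2, −1, 1, 8 and 9, extended to 48 h after day 1 and 72 h after day 9. Ae0–24 was measured after a single dose with OGTT (75 g glucose, day 1) and after multiple daily doses, fasting (day 8) or with OGTT (day 9). Results are mean (SD) for the treated set.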

[3] = test system: patients with type 2 diabetes mellitus; test: Laboratory electrolyte and lipid measurements; settings: normalized to a standard reference range

## OC[C@H]1O[C@@H](c2ccc(Cl)c(Cc3ccc(O[C@H]4CCOC4)cc3)c2)[C@H](O)[C@@H](O)[C@@H]1O [Empagliflozin]
[1]; 2.5 mg qd, Day 1, day 07:00–18:59
  Mean (SD) micturition day frequency: 6.0 (1.2)
[1]; 2.5 mg qd, Day 1, night 19:00–06:59
  Mean (SD) micturition night frequency: 3.7 (1.5)
[1]; 2.5 mg qd, Day 8, day 07:00–18:59
  Mean (SD) micturition day frequency: 6.6 (1.8)
[1]; 2.5 mg qd, Day 8, night 19:00–06:59
  Mean (SD) micturition night frequency: 3.7 (1.2)
[1]; 2.5 mg qd, Day 9, day 07:00–18:59
  Mean (SD) micturition day frequency: 6.4 (1.9)
[1]; 2.5 mg qd, Day 9, night 19:00–06:59
  Mean (SD) micturition night frequency: 3.4 (1.3)
[1]; 10 mg qd, Day 1, day 07:00–18:59
  Mean (SD) micturition day frequency: 8.3 (1.7)
[1]; 10 mg qd, Day 1, night 19:00–06:59
  Mean (SD) micturition night frequency: 3.8 (0.8)
[1]; 10 mg qd, Day 8, day 07:00–18:59
  Mean (SD) micturition day frequency: 6.8 (1.6)
[1]; 10 mg qd, Day 8, night 19:00–06:59
  Mean (SD) micturition night frequency: 4.0 (1.7)
[1]; 10 mg qd, Day 9, day 07:00–18:59
  Mean (SD) micturition day frequency: 8.9 (1.7)
[1]; 10 mg qd, Day 9, night 19:00–06:59
  Mean (SD) micturition night frequency: 3.7 (0.5)
[1]; 25 mg qd, Day 1, day 07:00–18:59
  Mean (SD) micturition day frequency: 7.8 (2.6)
[1]; 25 mg qd, Day 1, night 19:00–06:59
  Mean (SD) micturition night frequency: 4.3 (1.0)
[1]; 25 mg qd, Day 8, day 07:00–18:59
  Mean (SD) micturition day frequency: 7.0 (1.6)
[1]; 25 mg qd, Day 8, night 19:00–06:59
  Mean (SD) micturition night frequency: 4.8 (1.6)
[1]; 25 mg qd, Day 9, day 07:00–18:59
  Mean (SD) micturition day frequency: 8.2 (2.0)
[1]; 25 mg qd, Day 9, night 19:00–06:59
  Mean (SD) micturition night frequency: 4.1 (1.4)
[1]; 100 mg qd, Day 1, day 07:00–18:59
  Mean (SD) micturition day frequency: 7.9 (2.4)
[1]; 100 mg qd, Day 1, night 19:00–06:59
  Mean (SD) micturition night frequency: 3.6 (1.1)
[1]; 100 mg qd, Day 8, day 07:00–18:59
  Mean (SD) micturition day frequency: 6.9 (1.5)
[1]; 100 mg qd, Day 8, night 19:00–06:59
  Mean (SD) micturition night frequency: 4.7 (1.5)
[1]; 100 mg qd, Day 9, day 07:00–18:59
  Mean (SD) micturition day frequency: 8.4 (2.5)
[1]; 100 mg qd, Day 9, night 19:00–06:59
  Mean (SD) micturition night frequency: 3.7 (1.0)
[1]; controlled fluid intake conditions
  Change in micturition frequency compared with placebo: no changes in urine volume or micturition frequency; also recorded: no changes to micturition frequency
[2]; 2.5 mg single dose, OGTT conditions
  Amount of glucose excreted in the urine over 24 h (Ae0–24): 46.3 g
[2]; single dose
  Increase in UGE with fourfold dose increase from 2.5 to 10 mg: more than a twofold increase
  Increase in UGE with fourfold dose increase from 25 to 100 mg: ~1.2 fold
[3]; 2.5 mg qd
  Calcium, mean (SD), last value on treatment: 2.3 (0.1) mmol/l
  HDL-cholesterol, mean (SD), last value on treatment: 16 (18) mg/dL
  Potassium, mean (SD), last value on treatment: 4.2 (0.3) mmol/l
  Sodium, mean (SD), last value on treatment: 140 (2) mmol/l
  Total cholesterol, mean (SD), last value on treatment: 175 (11) mg/dL
  Triglycerides, mean (SD), last value on treatment: 171 (65) mg/dL
[3]; 10 mg qd, N = 8
  HDL-cholesterol, mean (SD), last value on treatment: 31 (18) mg/dL
[3]; 10 mg qd
  Calcium, mean (SD), last value on treatment: 2.3 (0.1) mmol/l
  Potassium, mean (SD), last value on treatment: 4.4 (0.3) mmol/l
  Sodium, mean (SD), last value on treatment: 140 (1) mmol/l
  Total cholesterol, mean (SD), last value on treatment: 171 (25) mg/dL
  Triglycerides, mean (SD), last value on treatment: 114 (42) mg/dL
[3]; 25 mg qd
  Calcium, mean (SD), last value on treatment: 2.3 (0.1) mmol/l
  HDL-cholesterol, mean (SD), last value on treatment: 41 (17) mg/dL
  Potassium, mean (SD), last value on treatment: 4.1 (0.3) mmol/l
  Sodium, mean (SD), last value on treatment: 139 (2) mmol/l
  Total cholesterol, mean (SD), last value on treatment: 174 (13) mg/dL
  Triglycerides, mean (SD), last value on treatment: 89 (26) mg/dL
[3]; 100 mg qd
  Calcium, mean (SD), last value on treatment: 2.3 (0.1) mmol/l
  HDL-cholesterol, mean (SD), last value on treatment: 37 (18) mg/dL
  Potassium, mean (SD), last value on treatment: 4.5 (0.3) mmol/l
  Sodium, mean (SD), last value on treatment: 139 (2) mmol/l
  Total cholesterol, mean (SD), last value on treatment: 174 (11) mg/dL
  Triglycerides, mean (SD), last value on treatment: 97 (27) mg/dL
